Assay results from ChEMBL document CHEMBL3526026, “Function of the blood-brain barrier and restriction of drug delivery to invasive glioma cells: findings in an orthotopic rat xenograft model of glioma” (Drug Metab Dispos, 2013).

Tests used:
[1] = Drug uptake in tumor rim of Rowett rat orthotopically xenografted with human U87 cells at 20 mg/kg/day, po for 5 days by LC-MS/MS analysis; format: ADME, organism-based, U-87MG ATCC; set-up: route oral; settings: read-out: Drug uptake
In short: (§1)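 Rats received intracerebral U87 cells overexpressing wild-type EGFR (2.5 × 10^5 cells, right frontal, stereotaxic); tumors grew for 3 weeks. Erlotinib in 0.5% methylcellulose was given by oral gavage daily for 5 days. Sacrifice was 30 minutes after the last dose, with saline cardiac perfusion in the perfused group. Tissue was visually split into tumor core, adjacent rim and contralateral hemisphere. LC-MS/MS; n = 6.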

[2] = Drug uptake in tumor core of Rowett rat orthotopically xenografted with human U87 cells at 20 mg/kg/day, po for 5 days by LC-MS/MS analysis; format: ADME, organism-based, U-87MG ATCC; set-up: route oral; settings: read-out: Drug uptake; in short: as §1
[3] = Drug uptake in tumor core of Rowett rat orthotopically xenografted with human U87 cells at 20 mg/kg/day for 3 days by LC-MS/MS analysis in presence of elacridar relative to elacridar non-treated control; format: ADME, organism-based, U-87MG ATCC; settings: in vivo, 72 h
In short: (§2)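 U87 cells (wild-type EGFR-transfected) inoculated into right frontal brain of anesthetized rats, 2.5 × 10^5 cells; tumor grown 3 weeks. Erlotinib 20 mg/kg/day in 0.5% methylcellulose by gavage for 3 days; elacridar 10 mg/kg i.v. into jugular vein 30 min before each dose. Sacrifice 30 min after last dose, saline perfusion, brain dissected into tumor core, rim, contralateral hemisphere; plasma and homogenate by LC-MS/MS; n = 4 per group.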

[4] = Drug uptake in tumor rim of Rowett rat orthotopically xenografted with human U87 cells at 20 mg/kg/day for 3 days by LC-MS/MS analysis in presence of elacridar relative to elacridar non-treated control; format: ADME, organism-based, U-87MG ATCC; settings: in vivo, 72 h; in short: as §2
[5] = Drug uptake in tumor rim of Rowett rat orthotopically xenografted with human U87 cells at 20 mg/kg/day for 3 days by LC-MS/MS analysis in presence of elacridar; format: ADME, organism-based, U-87MG ATCC; settings: in vivo, 72 h
In short: (§3)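 U87-EGFR orthotopic rat xenografts (3 weeks' tumor growth) received oral erlotinib in 0.5% methylcellulose daily for 3 days. Elacridar 10 mg/kg was given intravenously via the jugular vein 30 minutes before each erlotinib dose. Sacrifice was 30 minutes after the last dose, followed by saline perfusion. Tumor core, rim and contralateral brain were dissected and analyzed by LC-MS/MS; n = 4 per group, mean ± S.D.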

[6] = Plasma concentration at steady state in MDR1A/B knock-out FVB mouse at 0.6 mg/h/kg, ip administered as infusion after 48 hrs by LC-MS/MS analysis; format: ADME, organism-based; settings: read-out: Cpss
In short: (§4)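 Male FVB mice, 8–10 weeks old, n = 4 per genotype. Continuous intraperitoneal infusion for 48 hours to steady state. Plasma obtained by centrifuging blood. Brain homogenized in 3 volumes of ice-cold 5% BSA in PBS. Erlotinib measured by LC-MS/MS with tyrphostin AG1478 internal standard. Brain values corrected for residual vascular blood, taking plasma space as 1.4% of brain. Mean ± S.D.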

[7] = Ratio of drug level in brain contralateral hemisphere to plasma in Rowett rat orthotopically xenografted with human U87 cells at 20 mg/kg/day for 3 days by LC-MS/MS analysis in presence of elacridar; format: ADME, organism-based, U-87MG ATCC; settings: with elacridar (dose not stated), read-out: BPR; in short: as §2
Nucleic Acid [8] = assay: Ratio of drug level in tumor core to brain contralateral hemisphere in Rowett rat orthotopically xenografted with human U87 cells at 20 mg/kg/day, po for 5 days by LC-MS/MS analysis; format: ADME, organism-based, U-87MG ATCC; set-up: route oral; settings: in vivo, 120 h
In short: (§5)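 U87 cells (wild-type EGFR-transfected) inoculated into right frontal brain of anesthetized rats, 2.5 × 10^5 cells; tumor grown 3 weeks. Erlotinib 20 mg/kg/day in 0.5% methylcellulose by oral gavage for 5 days; sacrifice 30 min after last dose, with or without cardiac saline perfusion; tissue visually dissected into tumor core, rim, contralateral hemisphere; LC-MS/MS; n = 6 per group.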

Brain [9] = assay: Drug uptake in brain of Rowett rat orthotopically xenografted with human U87 cells at 20 mg/kg/day for 3 days by LC-MS/MS analysis in presence of elacridar relative to elacridar non-treated control; format: ADME, organism-based, U-87MG ATCC; settings: in vivo, 72 h; in short: as §2
[10] = Drug uptake in tumor core of Rowett rat orthotopically xenografted with human U87 cells at 20 mg/kg/day for 3 days by LC-MS/MS analysis in presence of elacridar; format: ADME, organism-based, U-87MG ATCC; settings: in vivo, 72 h; in short: as §3
[11] = Ratio of drug level in tumor core to plasma in Rowett rat orthotopically xenografted with human U87 cells at 20 mg/kg/day for 3 days by LC-MS/MS analysis in presence of elacridar; format: ADME, organism-based, U-87MG ATCC; settings: with elacridar (dose not stated); in short: as §2
Brain [12] = assay: Drug uptake in brain of Rowett rat orthotopically xenografted with human U87 cells at 20 mg/kg/day for 3 days by LC-MS/MS analysis in presence of elacridar; format: ADME, organism-based, U-87MG ATCC; settings: in vivo, 72 h; in short: as §3
[13] = Drug uptake in brain of Rowett rat orthotopically xenografted with human U87 cells at 20 mg/kg/day, po for 5 days by LC-MS/MS analysis; format: ADME, organism-based, U-87MG ATCC; set-up: route oral; settings: read-out: Drug uptake; in short: as §1
[14] = Half life in mouse; format: ADME, organism-based; settings: in vivo
[15] = Ratio of steady state drug level in brain to plasma in BCRP1 FVB mouse at 0.6 mg/h/kg, ip administered as infusion after 48 hrs by LC-MS/MS analysis; format: ADME, organism-based; settings: read-out: BPR; in short: as §4
Nucleic Acid [16] = assay: Ratio of drug level in tumor core to tumor rim in Rowett rat orthotopically xenografted with human U87 cells at 20 mg/kg/day, po for 5 days by LC-MS/MS analysis; format: ADME, organism-based, U-87MG ATCC; set-up: route oral; settings: in vivo, 120 h; in short: as §5
[17] = Ratio of drug level in tumor rim to plasma in Rowett rat orthotopically xenografted with human U87 cells at 20 mg/kg/day for 3 days by LC-MS/MS analysis in presence of elacridar; format: ADME, organism-based, U-87MG ATCC; settings: with elacridar (dose not stated); in short: as §2
[18] = Plasma concentration at steady state in wild-type FVB mouse at 0.6 mg/h/kg, ip administered as infusion after 48 hrs by LC-MS/MS analysis; format: ADME, organism-based; settings: read-out: Cpss; in short: as §4
[19] = Drug uptake at steady state in wild-type FVB mouse brain at 0.6 mg/h/kg, ip administered as infusion after 48 hrs by LC-MS/MS analysis; format: ADME, organism-based; settings: read-out: Drug uptake; in short: as §4
[20] = Drug uptake at steady state in BCRP1 knock-out FVB mouse brain at 0.6 mg/h/kg, ip administered as infusion after 48 hrs by LC-MS/MS analysis; format: ADME, organism-based; settings: read-out: Drug uptake; in short: as §4
[21] = Ratio of steady state drug level in brain to plasma in MDR1A/B FVB mouse at 0.6 mg/h/kg, ip administered as infusion after 48 hrs by LC-MS/MS analysis; format: ADME, organism-based; settings: read-out: BPR
In short: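 Male FVB Mdr1a/b−/− mice, 8–10 weeks, n = 4. Erlotinib given by constant i.p. infusion at 0.6 mg/h/kg for 48 h to steady state. Brain and plasma by LC-MS/MS after homogenizing brain in 3 volumes 5% BSA/PBS; brain values corrected for residual vascular blood (plasma space 1.4% of brain). Mean ± S.D.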

[22] = Ratio of drug level in tumor core to plasma in Rowett rat orthotopically xenografted with human U87 cells at 20 mg/kg/day, po for 5 days by LC-MS/MS analysis; format: ADME, organism-based, U-87MG ATCC; set-up: route oral; in short: as §1
[23] = Ratio of drug level in tumor rim to plasma in Rowett rat orthotopically xenografted with human U87 cells at 20 mg/kg/day, po for 5 days by LC-MS/MS analysis; format: ADME, organism-based, U-87MG ATCC; set-up: route oral; in short: as §1
[24] = Plasma concentration at steady state in MDR1A/B/BCRP1 knock-out FVB mouse at 0.6 mg/h/kg, ip administered as infusion after 48 hrs by LC-MS/MS analysis; format: ADME, organism-based; settings: read-out: Cpss; in short: as §4
[25] = Ratio of drug level in brain contralateral hemisphere to plasma in Rowett rat orthotopically xenografted with human U87 cells at 20 mg/kg/day, po for 5 days by LC-MS/MS analysis; format: ADME, organism-based, U-87MG ATCC; set-up: route oral; settings: read-out: BPR; in short: as §5
[26] = Drug uptake at steady state in MDR1A/B/BCRP1 knock-out FVB mouse brain at 0.6 mg/h/kg, ip administered as infusion after 48 hrs by LC-MS/MS analysis; format: ADME, organism-based; settings: read-out: Drug uptake; in short: as §4
[27] = Ratio of steady state drug level in brain to plasma in wild-type FVB mouse at 0.6 mg/h/kg, ip administered as infusion after 48 hrs by LC-MS/MS analysis; format: ADME, organism-based; settings: read-out: BPR; in short: as §4
[28] = Drug uptake at steady state in MDR1A/B knock-out FVB mouse brain at 0.6 mg/h/kg, ip administered as infusion after 48 hrs by LC-MS/MS analysis; format: ADME, organism-based; settings: read-out: Drug uptake; in short: as §4
[29] = Plasma concentration at steady state in BCRP1 knock-out FVB mouse at 0.6 mg/h/kg, ip administered as infusion after 48 hrs by LC-MS/MS analysis; format: ADME, organism-based; settings: read-out: Cpss; in short: as §4
[30] = Ratio of steady state drug level in brain to plasma in MDR1A/B/BCRP1 FVB mouse at 0.6 mg/h/kg, ip administered as infusion after 48 hrs by LC-MS/MS analysis; format: ADME, organism-based; settings: read-out: BPR; in short: as §4

C#Cc1cccc(Nc2ncnc3cc(OCCOC)c(OCCOC)cc23)c1.Cl [ERLOTINIB HYDROCHLORIDE]
concentration at 120 h [1]: 390 ng/g
concentration at 120 h [2]: 1830 ng/g
fold change (FC) [3]: 4
fold change (FC) [4]: 12
Drug uptake [5]: Active
concentration at 48 h [6]: 81 ng/mL
Kp at 72 h [7]: 1
Ratio (Nucleic Acid [8]): 5
fold change (FC) (Brain [9]): 12
Drug uptake [10]: Active
Kp at 72 h [11]: 1
Drug uptake (Brain [12]): Active
concentration at 120 h [13]: 370 ng/g
half-life [14]: 1 h
Kp at 48 h [15]: 0.07
Ratio (Nucleic Acid [16]): 4.7
Kp at 72 h [17]: 1
concentration at 48 h [18]: 72 ng/mL
concentration at 48 h [19]: 4.3 ng/g
concentration at 48 h [20]: 4.9 ng/g
Kp at 48 h [21]: 0.09
Kp at 120 h [22]: 0.51
Kp at 120 h [23]: 0.1
concentration at 48 h [24]: 99 ng/mL
Kp at 120 h [25]: 0.09
concentration at 48 h [26]: 34 ng/g
Kp at 48 h [27]: 0.02
concentration at 48 h [28]: 12 ng/g
concentration at 48 h [29]: 71 ng/mL
Kp at 48 h [30]: 0.62
